Laboratory results published in ChEMBL document CHEMBL3853270, “Influence of Birch Bark Triterpenes on Keratinocytes and Fibroblasts from Diabetic and Nondiabetic Donors” (2016).
The source made the active and inactive calls. The rule behind the calls is not given here.

Assays:
Format in all cases: functional
Fibroblast [1] = test: Effect on chemokines related gene expression in diabetic adult human primary fibroblasts assessed as IL8 mRNA levels at 9.81 uM after 6 hrs by qPCR analysis
Fibroblast [2] = test: Effect on actin cytoskeleton in human non-diabetic primary fibroblasts assessed as formation of thin elongated cellular body at 10 nM after 2 hrs in presence of p-38 MAPK inhibitor LN 950 by rhodamine phalloidin-staining based fluorescence microscopic analysis
Method in brief: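 Subconfluent cells on glass coverslips, collagen type I coated for fibroblasts; keratinocytes starved 2 days before stimulation. Exposure 2 h, then rhodamine-phalloidin staining (1:25 in PBS) and fluorescence microscopy. Controls were DMSO as solvent and PDGF (fibroblasts) or CNF1 (keratinocytes). Where used, p38-MAPK inhibitor LN 950 (100 nM) was added 30 min beforehand.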

Fibroblast [3] = test: Effect on antioxidant related gene expression in diabetic adult human primary fibroblasts assessed as SOD2 mRNA levels at 9.81 uM after 6 hrs by qPCR analysis
Keratinocyte [4] = test: Effect on pro-inflammatory related gene expression in non-diabetic young human primary keratinocytes assessed as IL1B mRNA levels at 9.81 uM after 6 hrs by qPCR analysis
Fibroblast [5] = test: Effect on MMP1 mRNA expression levels in non-diabetic adult human primary fibroblasts at 1.96 uM after 6 hrs by qPCR analysis
Method in brief: (§1)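 Primary dermal fibroblasts from one nondiabetic young, one nondiabetic adult and one diabetic adult donor; 320 000 cells per sample, 6 h at 1.96 or 9.81 μM. RNA measured on a high-throughput qPCR chip. Fold change versus 0.1% DMSO control, four independent experiments, SD, one-way ANOVA with Bonferroni post-test.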

Keratinocyte [6] = test: Effect on antioxidant related gene expression in non-diabetic young human primary keratinocytes assessed as SOD2 mRNA levels at 9.81 uM after 6 hrs by qPCR analysis
Fibroblast [7] = test: Effect on MMP1 mRNA expression levels in non-diabetic adult human primary fibroblasts at 9.81 uM after 6 hrs by qPCR analysis; method in brief: as §1
Keratinocyte [8] = test: Effect on pro-inflammatory related gene expression in non-diabetic young human primary keratinocytes assessed as PTGS2 mRNA levels at 1.96 uM after 6 hrs by qPCR analysis
Keratinocyte [9] = test: Effect on AQP3 mRNA expression levels in diabetic adult human primary keratinocytes at 9.81 uM after 6 hrs by qPCR analysis
Method in brief: (§2)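 Primary keratinocytes from nondiabetic young and adult and diabetic adult donors; 400 000 cells per sample, 6 h exposure at 1.96 or 9.81 μM. RNA extracted and read on a high-throughput qPCR chip. Results are fold change versus 0.1% DMSO solvent control from 5−7 independent experiments over two donors per group, SD, one-way ANOVA with Bonferroni post-test.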

Fibroblast [10] = test: Effect on antioxidant related gene expression in non-diabetic young human primary fibroblasts assessed as NFE2L2 mRNA levels at 1.96 uM after 6 hrs by qPCR analysis
Keratinocyte [11] = test: Effect on cellular connection related gene expression in non-diabetic young human primary keratinocytes assessed as CLDN4 mRNA levels at 1.96 uM after 6 hrs by qPCR analysis
Keratinocyte [12] = test: Effect on pro-inflammatory related gene expression in diabetic adult human primary keratinocytes assessed as TNF mRNA levels at 9.81 uM after 6 hrs by qPCR analysis
[13] = Effect on wound healing activity in diabetic adult human primary keratinocytes assessed as upregulation of soluble E-selectin protein levels at 1.96 uM after 24 hrs by bead-based suspension array analysis; settings: Keratinocyte
Keratinocyte [14] = test: Effect on MMP1 mRNA expression levels in non-diabetic young human primary keratinocytes at 9.81 uM after 6 hrs by qPCR analysis; method in brief: as §2
Keratinocyte [15] = test: Effect on transcription factor related gene expression in non-diabetic young human primary keratinocytes assessed as JUN mRNA levels at 9.81 uM after 6 hrs by qPCR analysis
Keratinocyte [16] = test: Effect on pro-inflammatory related gene expression in non-diabetic adult human primary keratinocytes assessed as PTGS2 mRNA levels at 9.81 uM after 6 hrs by qPCR analysis
Keratinocyte [17] = test: Effect on pro-inflammatory related gene expression in diabetic adult human primary keratinocytes assessed as IL6 mRNA levels at 9.81 uM after 6 hrs by qPCR analysis
Fibroblast [18] = test: Effect on growth factor related gene expression in non-diabetic young human primary fibroblasts assessed as VEGFA mRNA levels at 1.96 uM after 6 hrs by qPCR analysis
Method in brief: (§3)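 Primary human dermal fibroblasts (young or adult nondiabetic, adult diabetic donor) were treated for 6 h against a 0.1% DMSO solvent control. RNA from 320 000 cells per sample was measured by Fluidigm Biomark high-throughput qPCR. Values are fold change relative to solvent control, from four independent experiments, with SD. One-way ANOVA with Bonferroni post-test was applied.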

Keratinocyte [19] = test: Effect on transcription factor related gene expression in diabetic adult human primary keratinocytes assessed as JUN mRNA levels at 9.81 uM after 6 hrs by qPCR analysis
Fibroblast [20] = test: Effect on MMP1 mRNA expression levels in diabetic adult human primary fibroblasts at 9.81 uM after 6 hrs by qPCR analysis; method in brief: as §1
Fibroblast [21] = test: Effect on chemokines related gene expression in non-diabetic adult human primary fibroblasts assessed as CCL2 mRNA levels at 1.96 uM after 6 hrs by qPCR analysis
Keratinocyte [22] = test: Effect on antioxidant related gene expression in non-diabetic young human primary keratinocytes assessed as SOD2 mRNA levels at 1.96 uM after 6 hrs by qPCR analysis
Fibroblast [23] = test: Effect on growth factors related gene expression in non-diabetic adult human primary fibroblasts assessed as FGF2 mRNA levels at 1.96 uM after 6 hrs by qPCR analysis; method in brief: as §3
Fibroblast [24] = test: Effect on pro-inflammatory related gene expression in non-diabetic young human primary fibroblasts assessed as IL1R1 mRNA levels at 9.81 uM after 6 hrs by qPCR analysis
Keratinocyte [25] = test: Effect on MMP1 mRNA expression levels in non-diabetic adult human primary keratinocytes at 9.81 uM after 6 hrs by qPCR analysis; method in brief: as §2
Keratinocyte [26] = test: Effect on ECM related gene expression in non-diabetic adult human primary keratinocytes assessed as FBN1 mRNA levels at 9.81 uM after 6 hrs by qPCR analysis; method in brief: as §2
Keratinocyte [27] = test: Effect on transcription factor related gene expression in non-diabetic adult human primary keratinocytes assessed as JUN mRNA levels at 1.96 uM after 6 hrs by qPCR analysis
[28] = Effect on wound healing activity in diabetic adult human primary keratinocytes assessed as upregulation of RANTES protein levels at 1.96 uM after 24 hrs by bead-based suspension array analysis; settings: Keratinocyte
Fibroblast [29] = test: Effect on adhesion molecules related gene expression in diabetic adult human primary fibroblasts assessed as VCAM1 mRNA levels at 1.96 uM after 6 hrs by qPCR analysis
Method in brief: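 Dermal fibroblasts from nondiabetic adult and diabetic adult donors, exposed for 6 h at 1.96 or 9.81 μM. ICAM-1 and VCAM-1 mRNA measured by standard qRT-PCR, n = 3. Fold change versus 0.1% DMSO control, SD, one-way ANOVA with Bonferroni post-test.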

Keratinocyte [30] = test: Effect on chemokines related gene expression in diabetic adult human primary keratinocytes assessed as IL8 mRNA levels at 9.81 uM after 6 hrs by qPCR analysis

C=C(C)[C@@H]1CC[C@]2(CO)CC[C@]3(C)[C@H](CC[C@@H]4[C@@]5(C)CC[C@H](O)C(C)(C)[C@@H]5CC[C@]43C)[C@@H]12 [BETULIN]
fold change (FC) (Fibroblast [1]): 3.7 | Activity (Fibroblast [2]): Active | fold change (FC) (Fibroblast [3]): 1.1 | fold change (FC) (Keratinocyte [4]): 0.9 | fold change (FC) (Fibroblast [5]): 2.1 | fold change (FC) (Keratinocyte [6]): 1.4 | fold change (FC) (Fibroblast [7]): 2.3 | fold change (FC) (Keratinocyte [8]): 1.4 | fold change (FC) (Keratinocyte [9]): 0.8 | fold change (FC) (Fibroblast [10]): 1.2 | fold change (FC) (Keratinocyte [11]): 1.5 | fold change (FC) (Keratinocyte [12]): 13 | Activity [13]: Active | fold change (FC) (Keratinocyte [14]): 1 | fold change (FC) (Keratinocyte [15]): 1.8 | fold change (FC) (Keratinocyte [16]): 1.3 | fold change (FC) (Keratinocyte [17]): 26 | fold change (FC) (Fibroblast [18]): 1.7 | fold change (FC) (Keratinocyte [19]): 1.7 | fold change (FC) (Fibroblast [20]): 0.6 | fold change (FC) (Fibroblast [21]): 171 | fold change (FC) (Keratinocyte [22]): 1.3 | fold change (FC) (Fibroblast [23]): 2.9 | fold change (FC) (Fibroblast [24]): 3.9 | fold change (FC) (Keratinocyte [25]): 1 | fold change (FC) (Keratinocyte [26]): 0.7 | fold change (FC) (Keratinocyte [27]): 1.3 | Activity [28]: Active | fold change (FC) (Fibroblast [29]): 3.3 | fold change (FC) (Keratinocyte [30]): 56
